Source: ChEMBL document CHEMBL4400529, “Structure-based drug design, synthesis, In vitro, and In vivo biological evaluation of indole-based biomimetic analogs targeting estrogen receptor-α inhibition” (Eur J Med Chem, 2019)
pIC50: −log10 of the molar value. Calls of active or inactive are those of the source. The calls are words filed in the database; no cut-off is given here.

Assays:
[1] = molecular target: T1, Estrogen receptor (Homo sapiens, UniProt P03372); test: Inhibition of estrogen receptor-alpha (unknown origin) by ELISA
T1 sequence (P03372 whole entry): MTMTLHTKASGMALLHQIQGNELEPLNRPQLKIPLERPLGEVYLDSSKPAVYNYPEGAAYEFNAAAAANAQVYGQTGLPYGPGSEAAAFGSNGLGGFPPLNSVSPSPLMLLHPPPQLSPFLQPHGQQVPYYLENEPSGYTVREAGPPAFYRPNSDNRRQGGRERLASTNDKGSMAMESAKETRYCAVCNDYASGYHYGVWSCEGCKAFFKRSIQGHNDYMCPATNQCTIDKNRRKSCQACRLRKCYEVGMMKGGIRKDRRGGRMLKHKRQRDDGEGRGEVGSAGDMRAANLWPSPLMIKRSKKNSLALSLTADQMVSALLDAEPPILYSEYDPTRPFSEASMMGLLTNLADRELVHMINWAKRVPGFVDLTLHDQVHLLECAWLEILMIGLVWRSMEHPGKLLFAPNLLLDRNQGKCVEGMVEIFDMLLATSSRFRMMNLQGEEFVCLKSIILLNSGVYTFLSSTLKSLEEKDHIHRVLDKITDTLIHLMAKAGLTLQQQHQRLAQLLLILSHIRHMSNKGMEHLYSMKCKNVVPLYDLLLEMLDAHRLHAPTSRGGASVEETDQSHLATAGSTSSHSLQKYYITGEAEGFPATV

[2] = test system: MCF7; test: Antiproliferative activity against human MCF7 cells after 24 hrs by MTT assay; assay type: functional, cell-based; details: MCF7, 24 h
In short: (§1)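 Cells from ATCC, subcultured by an earlier reported method, then exposed to 5-fold serial dilutions in triplicate for 24 h. Cells were washed with PBS, given MTT for 2 h, then dissolved in DMSO. Absorbance read at 570 nm.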

[3] = test system: T47D; test: Antiproliferative activity against human T47D cells after 24 hrs by MTT assay; assay type: functional, cell-based; in short: as §1
[4] = Acute toxicity in Swiss albino mouse assessed induction of mortality at 10 mg/mouse, ip dosed once weekly; assay type: organism-based; details: in vivo
In short: (§2)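 Normal female-strain-unspecified mice got a single i.p. dose of 10 mg/mouse. They were watched for 7 days for short-term acute toxic signs, behavioural changes and mortality.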

[5] = test system: Mus musculus; test: Decrease in ER-alpha protein expression in tumors of Swiss albino mouse mouse implanted with mouse EAC cells at 5 mg/mouse, ip dosed once weekly starting 5 days after inoculation by immunohistochemical analysis relative to control; assay type: functional; parameters: scale not given: the % may be the effect or the level left
In short: (§3)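 Tumors from the EAC mouse model after 15 days of treatment were stained by avidin-biotin immunoperoxidase using an anti-ER-α monoclonal antibody (1:100 in PBS), detected with DAB and counterstained with Mayer's hematoxylin. A section without primary antibody served as negative control. Percentage of positive cells estimated in 10 random fields per section per animal. Mean ± SD, n=10.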

[6] = Acute toxicity in Swiss albino mouse implanted with mouse EAC cells assessed effect on body weight at 5 to 10 mg/mouse, ip dosed once weekly starting 5 days after inoculation and measured up to 20 days after inoculation; assay type: organism-based; details: in vivo
In short: (§4)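 Female Swiss albino mice were given EAC cells from donor ascitic fluid, diluted in sterile saline to ~12.5 × 10^6/mL, 0.2 mL i.m. into the left thigh. Once-weekly i.p. dosing in 10% Tween 80 began at a palpable ~100 mm3 mass; controls got vehicle. Tumour volume (caliper, L × H² × 0.52) and body weight were taken over 15 days; n=10, mean ± SD, ANOVA/Tukey-Kramer.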

[7] = test system: Ehrlich; test: Antitumor activity against mouse EAC cells implanted in Swiss albino mouse assessed as reduction in tumor size at 5 to 10 mg/mouse, ip dosed once weekly starting 5 days after inoculation and measured 9 and 12 days of treatment relative to fulvestrant; assay type: functional, organism-based
In short: (§5)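 Female Swiss albino mice received EAC cells from donor ascitic fluid (~12.5 × 10^6/mL in sterile saline, 0.2 mL) i.m. into the left thigh. Treatment began at a palpable mass of ~100 mm3, given i.p. once weekly in 10% Tween 80 against vehicle and fulvestrant 5 mg/mouse controls. Caliper tumor volume = L × H² × 0.52. Mean ± SD, n=10, one-way ANOVA with Tukey-Kramer.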

[8] = test system: Mus musculus; test: Decrease in ER-alpha protein expression in tumors of Swiss albino mouse mouse implanted with mouse EAC cells at 10 mg/mouse, ip dosed once weekly starting 5 days after inoculation by immunohistochemical analysis relative to fulvestrant; assay type: functional; parameters: scale not given: the % may be the effect or the level left; in short: as §3
[9] = test system: Mus musculus; test: Decrease in ER-alpha protein expression in tumors of Swiss albino mouse mouse implanted with mouse EAC cells at 10 mg/mouse, ip dosed once weekly starting 5 days after inoculation by immunohistochemical analysis relative to control; assay type: functional; parameters: scale not given: the % may be the effect or the level left; in short: as §3
[10] = Acute toxicity in Swiss albino mouse assessed induction of behavioural changes at 10 mg/mouse, ip dosed once weekly; assay type: organism-based; details: in vivo; in short: as §2
[11] = test system: Mus musculus; test: Decrease in ER-alpha protein expression in tumors of Swiss albino mouse mouse implanted with mouse EAC cells at 5 mg/mouse, ip dosed once weekly starting 5 days after inoculation by immunohistochemical analysis relative to fulvestrant; assay type: functional; parameters: scale not given: the % may be the effect or the level left; in short: as §3
[12] = test system: Ehrlich; test: Antitumor activity against mouse EAC cells implanted in Swiss albino mouse assessed as induction of tumor degeneration in outer zone of tumor mass at 10 mg/mouse, ip dosed once weekly starting 5 days after inoculation by hematoxylin and eosin staining-based assay; assay type: functional, organism-based
In short: (§6)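 EAC solid tumors in female Swiss albino mice, with weekly i.p. treatment in 10% Tween 80 against vehicle and fulvestrant controls. Tumors were collected on day 15, formalin-fixed, paraffin-embedded and stained with H&E. Necrotic index scored in 10 random fields per section per animal. n=10, one-way ANOVA with Tukey-Kramer.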

[13] = test system: Ehrlich; test: Antitumor activity against mouse EAC cells implanted in Swiss albino mouse assessed as increase in necrotic areas in outer zone of tumor mass at 10 mg/mouse, ip dosed once weekly starting 5 days after inoculation by hematoxylin and eosin staining-based assay; assay type: functional, organism-based; in short: as §6
[14] = test system: Ehrlich; test: Antitumor activity against mouse EAC cells implanted in Swiss albino mouse assessed as reduction in tumor volume at 5 mg/mouse, ip dosed once weekly starting 5 days after inoculation and measured on 15 days of treatment relative to fulvestrant; assay type: functional, organism-based; in short: as §5
[15] = Acute toxicity in Swiss albino mouse assessed induction of toxic signs at 10 mg/mouse, ip dosed once weekly; assay type: organism-based; details: in vivo; in short: as §2
[16] = test system: Ehrlich; test: Antitumor activity against mouse EAC cells implanted in Swiss albino mouse assessed as reduction in viable tumor cell area in outer zone of tumor mass at 10 mg/mouse, ip dosed once weekly starting 5 days after inoculation by hematoxylin and eosin staining-based assay; assay type: functional, organism-based; in short: as §6
[17] = test system: Ehrlich; test: Antitumor activity against mouse EAC cells implanted in Swiss albino mouse assessed as reduction in tumor size at 5 mg/mouse, ip dosed once weekly starting 5 days after inoculation; assay type: functional, organism-based; in short: as §4
[18] = test system: Ehrlich; test: Antitumor activity against mouse EAC cells implanted in Swiss albino mouse assessed as induction of necrosis at 5 mg/mouse, ip dosed once weekly starting 5 days after inoculation by hematoxylin and eosin staining-based assay; assay type: functional, organism-based; in short: as §6
[19] = test system: Ehrlich; test: Antitumor activity against mouse EAC cells implanted in Swiss albino mouse assessed as viable cell area in deeper parts of tumor mass at 10 mg/mouse, ip dosed once weekly starting 5 days after inoculation by hematoxylin and eosin staining-based assay; assay type: functional, organism-based; in short: as §6
[20] = test system: Ehrlich; test: Antitumor activity against mouse EAC cells implanted in Swiss albino mouse assessed as reduction in tumor volume at 10 mg/mouse, ip starting 5 days after inoculation dosed once weekly and measured on 15 days of treatment relative to fulvestrant; assay type: functional, organism-based; in short: as §5
[21] = test system: Ehrlich; test: Antitumor activity against mouse EAC cells implanted in Swiss albino mouse assessed as focal necrotic areas in deeper parts of tumor mass at 10 mg/mouse, ip dosed once weekly starting 5 days after inoculation by hematoxylin and eosin staining-based assay; assay type: functional, organism-based; in short: as §6

Row | Structure (SMILES) | pIC50 [1] | pIC50 [2] | pIC50 [3] | also measured
1 | O=S(=O)(Nc1ccc2cc[nH]c2c1)c1ccc(Cl)cc1 | 7.35 | 4.27 | 4.34 | –
2 | O=S(=O)(Nc1ccc2cc[nH]c2c1)c1ccc(Br)cc1 | 7.64 | 4.42 | 4.40 | –
3 | Cc1ccc(S(=O)(=O)Nc2ccc3cc[nH]c3c2)cc1 | 6.69 | 4.43 | 4.24 | –
4 | N#Cc1ccc(C(=O)Nc2ccc3cc[nH]c3c2)cc1 | 8.62 | 4.47 | 4.45 | –
5 | O=C(Nc1ccc2cc[nH]c2c1)c1cccc(C(F)(F)F)c1 | 8.75 | 4.51 | 4.55 | Activity [4]: Non-Toxic; Activity [5]: 64.71%; Activity [6]: Non-Toxic; Activity [7]: Active; Activity [8]: 22.54%; Activity [9]: 35.3%; Activity [10]: Non-Toxic; Activity [11]: 57.75%; Activity [12]: Active; Activity [13]: Active; Activity [14]: Active; Activity [15]: Non-Toxic; Activity [16]: Active
6 | C[C@]12CC[C@@H]3c4ccc(O)cc4C[C@@H](CCCCCCCCC[S+]([O-])CCCC(F)(F)C(F)(F)F)[C@H]3[C@@H]1CC[C@@H]2O (some centres undefined) | – | – | – | Activity [17]: Active
7 | O=C(Nc1ccc2cc[nH]c2c1)c1ccc(C(F)(F)F)cc1 | 8.09 | 4.20 | 4.29 | –
8 | CC/C(=C(\c1ccccc1)c1ccc(OCCN(C)C)cc1)c1ccccc1 [TAMOXIFEN] | – | 4.37 | 4.46 | –
9 | O=S(=O)(Nc1ccc2cc[nH]c2c1)c1ccc(F)cc1 | 8.48 | 4.51 | 4.48 | Activity [18]: inactive; Activity [4]: Non-Toxic; Activity [19]: Active; Activity [5]: 58.24%; Activity [6]: Non-Toxic; Activity [7]: Active; Activity [8]: 25.35%; Activity [9]: 37.65%; Activity [20]: Active; Activity [10]: Non-Toxic; Activity [11]: 50%; Activity [15]: Non-Toxic; Activity [21]: Active
10 | O=C(Nc1ccc2cc[nH]c2c1)c1ccc(Br)cc1 | 8.33 | 4.42 | 4.20 | –
11 | O=C(Nc1ccc2cc[nH]c2c1)c1ccc(F)cc1 | 7.16 | 4.34 | 4.46 | –
12 | COc1ccc(S(=O)(=O)Nc2ccc3cc[nH]c3c2)cc1 | 8.12 | 4.24 | 4.35 | –
